Source: PubChem
Rows were chosen to be rich in hits. Some 2.1% of all compounds tested hit in one or more screens of this group.
APJ antagonist = APJ receptor antagonism. P35414. CHO-K1 APJ beta-arrestin complementation, luminescence. inhibition, % at 20 µM. actives 0.32% (n = 330,000). AID 2521;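 active means inhibition above about 40% at 20 µM, limit read from the data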;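 further: cells challenged with 10 nM apelin-13 agonist together with compound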
CXCR6 block = inhibitors of human CXCR6 receptor. O00574. CHO-K1 PathHunter CXCR6 beta-arrestin, luminescence. inhibition, % at 20 µM. actives 0.36% (n = 360,000). AID 602244; in the data active means inhibition above about 34%, passing the limit was not always enough;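 further: antagonist mode with CXCL16 agonist at 10 nM final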
EBI2 antag = blocks human EBI2 receptor beta-arrestin signaling; P32249; EBI2 beta-arrestin recruitment, luminescence, 7a,25-OHC stimulated; inhibition, % at 5 µM; actives 0.81% (n = 360,000); AID 651636; in the data active means inhibition above about 38%;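 further: enzyme fragment complementation signal reports receptor beta-arrestin coupling in cells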
m5-HT2A agonist = activates the mouse 5-HT2A serotonin receptor; P35363; CHO-K1 mHTR2A beta-arrestin complementation, luminescence; percent of 30 µM serotonin response; activation, % at 7.6 µM; actives 0.66% (n = 360,000);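 active means activation above a run cutoff, the mean activation of all tested compounds plus 3 SD, cut at about 14% in these data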
CCR6 antag = blocks CCL20-driven beta-arrestin recruitment at human CCR6; P51684; CHO-K1 CCR6 PathHunter beta-arrestin, luminescence, CCL20-stimulated; inhibition, % at 20 µM; actives 0.49% (n = 340,000);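 active means compounds whose inhibition of the agonist-driven luminescence signal at 20 µM reaches about 50%, limit read from the data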;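 further: cells stimulated with CCL20 at 14 nM final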
Target sequence (P51684 whole entry, looked up): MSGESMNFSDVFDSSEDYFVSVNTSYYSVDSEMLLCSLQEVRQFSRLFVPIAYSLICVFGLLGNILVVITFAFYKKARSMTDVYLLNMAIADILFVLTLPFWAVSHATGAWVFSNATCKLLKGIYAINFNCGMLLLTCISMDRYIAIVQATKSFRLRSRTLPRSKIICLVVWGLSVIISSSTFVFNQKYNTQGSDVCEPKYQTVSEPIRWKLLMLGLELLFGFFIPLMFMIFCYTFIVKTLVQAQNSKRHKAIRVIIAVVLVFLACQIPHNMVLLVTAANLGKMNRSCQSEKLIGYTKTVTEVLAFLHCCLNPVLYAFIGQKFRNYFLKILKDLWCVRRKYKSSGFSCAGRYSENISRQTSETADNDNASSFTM
APJ ag = APJ receptor agonism; activation, % at 20 µM; AID 2520; CHO-K1 APJ PathHunter beta-arrestin, luminescence; 0% DMSO wells, 100% apelin; actives 0.11% (n = 330,000);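 active means activation more than six SD over the plate average, tested at 20 µM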
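system = engineered CHO-K1 APJ arrestin reporter cells | input = 1000 cells per well | timing = overnight seeding, 90 min compound at 25 °C, 1 h detection | measured by = enzyme-fragment complementation luminescence | read-out = beta-arrestin recruitment to APJ as agonist activity, luminescent signal | control set = negative DMSO alone, positive Apelin-13 at 10 nM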
CXCR6 antag conf = CXCR6 antagonism confirmation, single concentration | shares compounds with CXCR6 block | actives 65% (n = 700) | CHO-K1 CXCR6 PathHunter beta-arrestin, luminescence | inhibition, % at 20 µM;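 active means mean inhibition over four retests above 40%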;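 further: receptor stimulated with 10 nM CXCL16 agonist; beta-galactosidase fragment complementation upon beta-arrestin recruitment to receptor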
A number is an active result; n = inactive; x = no result shown.

SMILES | APJ antagonist | CXCR6 block | EBI2 antag | m5-HT2A agonist | CCR6 antag | APJ ag | CXCR6 antag conf
COC(=O)CN1C(=O)[C@H]2[C@@H](c3ccc(C)o3)N3C(=O)CN(Cc4ccccn4)C(=O)[C@@]3(C)[C@H]2C1=O | n | 104.1 | n | n | n | n | n
CCC(c1nnnn1-c1c(C)cccc1C)N1CCN(CC)CC1 (stereo not given) | x | n | n | n | x | x | x
O=C(CSc1ccccc1)NCCc1ccccc1 | n | n | n | n | n | n | x
CC1C(=O)Nc2ccc(S(=O)(=O)N3CCc4ccccc4C3)cc2NC1=O (stereo not given) | n | n | n | n | n | n | x
Cc1cc(F)ccc1S(=O)(=O)Nc1ccc(O)c(Sc2ncn[nH]2)c1 | n | n | n | n | n | n | x
COc1cc2nc(CN(C)Cc3ccc(Cl)cc3)[nH]c(=O)c2cc1OC | n | n | n | n | n | n | x
O=C(Nc1cccc([N+](=O)[O-])c1)Nc1cccc([N+](=O)[O-])c1 | n | n | n | n | n | n | x
O=C1C=CC2(C=C1)O[C@H](Cc1ccccc1)[C@@H](Cc1ccccc1)O2 | x | 76 | 85 | n | 94 | x | 71
CC(C)c1ccc(C2CC(=O)c3cnc(N4CCc5ccccc5C4)nc3C2)cc1 (stereo not given) | n | n | n | n | n | n | x
Cc1cccc(NC(=O)CCC(=O)N/N=C/c2ccco2)c1 | n | 78.3 | n | n | n | n | n
Cc1cccc(N2CCN(C(=O)CNC(=O)c3ccccc3)CC2)c1C | n | n | n | n | n | n | x
Nc1cccc2c1C(=O)N(C(=O)/C=C/c1cccc(F)c1)C2=O | n | 50 | n | n | 53 | n | 45
O=C(C=P(c1ccccc1)(c1ccccc1)c1ccccc1)c1ccccc1-c1ccccc1C(=O)C=P(c1ccccc1)(c1ccccc1)c1ccccc1 | x | 70.6 | n | n | 88.4 | x | n
O=C(Cc1cccc(NC(=O)C2CCCN(C(=O)CCc3ccccc3)C2)c1)Nc1cccc(C(=O)N2CCCCC2)c1 (stereo not given) | x | n | n | n | n | x | x
Cc1ccc(NC(=S)NNC(=S)NNc2ccccc2)cc1C | x | 40 | n | n | x | x | n
O=C1CC(c2ccco2)Cc2nc(N3CCc4ccccc4C3)ncc21 (stereo not given) | n | 43.5 | n | n | n | n | n
Cc1onc(-c2ccccc2)c1-c1ccnn1S(=O)(=O)c1ccc(Cl)cc1 | n | n | n | n | n | n | x
Cc1cccc(Cc2cnc(N3C(=N)SC(C)C3=O)s2)c1 (stereo not given) | n | 53 | n | n | x | n | 73
CCC(C)c1ccc(O)c(NC(=S)NC(=O)c2cccs2)c1 (stereo not given) | x | 59 | n | n | x | x | 64
COC(=O)c1ccc2c(c1)C(C)(C)C(/C=C/c1ccc(OC)c(OC)c1OC)=[N+]2C | n | 77 | n | n | 56 | n | 102
CCC/C=C/c1ccc(CN2C(C)C(=O)N(Cc3cn(CCOCOC)nn3)CCS2(=O)=O)cc1 (stereo not given) | x | 41.5 | n | n | x | x | n
Cc1ccc2c(C)c(C(=O)N(C)C(C)c3ccncn3)oc2c1C (stereo not given) | n | n | n | n | n | n | x
CCCS(=O)(=O)NC(=O)C1(C)CCCN(C(=O)c2cccc3ccccc23)C1 (stereo not given) | x | n | n | n | x | x | x
O=c1c2ccccc2sn1-c1ccccc1 | n | 86.5 | n | n | 75.6 | n | n
CS(=O)(=O)c1ccc2nc(NC(=O)CN3CCN(Cc4ccccc4)CC3)sc2c1 | n | 40.1 | n | n | n | n | n
SMILES | APJ antagonist | CXCR6 block | EBI2 antag | m5-HT2A agonist | CCR6 antag | APJ ag | CXCR6 antag conf
COc1ccccc1OCC(=O)N(Cc1nc(-c2ccccc2)no1)C1CCCCC1 | n | n | n | n | n | n | x
CC(Oc1ccc(F)cc1)C(=O)Nc1nc(-c2ccccn2)cs1 (stereo not given) | n | 66.6 | n | n | 71.4 | n | 86.9
O=C1CN(C(=O)c2ccccc2C(=O)O)c2ccccc2N1 | n | n | n | n | n | n | x
c1ccc(Cn2cnc3ccccc32)cc1 | n | n | n | n | n | n | x
CCSc1cc(C)nc2ncnn12 | n | n | n | n | n | n | x
Cc1ccc(C)c(NC(=O)CCN2CCN(C)CC2)c1 | n | n | n | n | n | n | x
